Screening data (PubChem BioAssay)
E-sel inducer: induces E-selectin expression in human endothelial cells | activation, % at 7.58 µM | actives 0.37% (n = 260,000) | AID 686992 | P16581 | HUVEC E-selectin immunofluorescence imaging; normalized: neutral wells 0, TNF-alpha wells 100;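 active = mean E-selectin-positive cell signal at least 10% of the positive control, reached in at least 60% of replicates, without over 20% cell loss; inconclusive = no rule given, readout overlaps actives, possibly toxicity-flagged; inactive = the rest, including those meeting only one limit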
Target sequence (P16581 whole entry, looked up): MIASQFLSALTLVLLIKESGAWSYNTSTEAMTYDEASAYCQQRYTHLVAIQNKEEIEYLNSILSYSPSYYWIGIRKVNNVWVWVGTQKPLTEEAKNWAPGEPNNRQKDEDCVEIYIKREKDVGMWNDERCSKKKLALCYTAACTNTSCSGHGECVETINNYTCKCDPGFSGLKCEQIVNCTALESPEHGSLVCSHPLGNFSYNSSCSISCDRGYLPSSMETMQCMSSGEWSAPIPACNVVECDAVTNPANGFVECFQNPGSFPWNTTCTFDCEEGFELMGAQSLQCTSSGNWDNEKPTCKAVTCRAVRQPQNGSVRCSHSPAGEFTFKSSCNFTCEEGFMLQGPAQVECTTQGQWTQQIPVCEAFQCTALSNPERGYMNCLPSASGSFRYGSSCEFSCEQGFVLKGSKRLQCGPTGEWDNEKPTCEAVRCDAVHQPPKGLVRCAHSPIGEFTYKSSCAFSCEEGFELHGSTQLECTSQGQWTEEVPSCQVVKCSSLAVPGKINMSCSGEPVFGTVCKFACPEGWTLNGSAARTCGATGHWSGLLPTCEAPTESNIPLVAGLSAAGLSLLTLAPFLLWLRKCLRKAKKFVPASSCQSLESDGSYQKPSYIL
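material = human umbilical vein endothelial cells (HUVEC), E-selectin induction | quantity = 3,000 cells/well | medium = EGM-2 growth medium on 0.1% gelatin-coated wells | technique = immunofluorescence imaging | read-out basis = % PE-positive cells | control set = TNF-alpha positive control, DMSO neutral control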
FGF22 binding-1: shifts melting point of recombinant human FGF22 | Q9HCT0 | recombinant FGF22 thermal shift, SYPRO orange fluorescence; percent of sucrose octasulfate shift, DMSO zero | activity (Tm shift, normalised), % at 9.99 µM | actives 1.5% (n = 340,000) | AID 651658;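 active = mean Tm shift, scaled 0 neutral to 100 positive control, at about 1.3% or above, every replicate too, limit read from the data; inconclusive = no clear call, values can overlap the other calls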
DENV2 CPE rescue: protects cells from dengue virus 2 cytopathic effect | DENV2-infected cells, cytopathic effect rescue, plate reader | CPE inhibition, % at 9.99 µM | actives 1.7% (n = 350,000) | AID 651640; in the data active = CPE inhibition above about 20%, passing the limit was not always enough; inconclusive = no clear call, values can overlap the other calls; tested in BHK-21 cells;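 note: 0% = median of neutral control wells and 100% = median of positive control wells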
CFTR F508del cor: CFTR F508del correction in bronchial cells | CFBE cells, YFP halide quenching; stimulated with forskolin plus potentiator P3; % fluorescence drop versus neutral controls | activity (quench increase), % at 7.58 µM | actives 0.36% (n = 350,000);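 active = mean added fluorescence quench of at least 8% versus neutral control, with both replicates also reaching 8%; inconclusive = only one of the mean or replicate conditions met; inactive = mean below 8% and not both replicates reaching 8%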;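 note: cells transiently co-express mutant CFTR-F508del with the halide-sensitive YFP; corrector assay measuring rescue of mutant channel to the surface after 24 h compound exposure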
ERAP1 inh: blocks human ERAP1 aminopeptidase activity; Q9NZ08; recombinant ERAP1, Leu-AMC fluorescence, 60 min; inhibition, % at 10.7 µM; actives 0.15% (n = 340,000);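 active = mean replicate inhibition of at least 30%, or all replicates individually reaching that 30% level; inactive = mean below 30% and not every replicate reaching it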;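 note: 0% = neutral control wells and 100% = L-leucinethiol positive control wells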
FGF22 binding-2: FGF22 (human) binding in thermal shift | shares compounds with FGF22 binding-1 | recombinant FGF22 thermal shift, SYPRO orange fluorescence | thermal shift activity, °C (ΔTm) at 38 µM | actives 2% (n = 1,000) | AID 720646;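 active = fitted rise in melting shift crosses a set limit at or below the top valid dose tested; inconclusive = flat fit at mid-level activity, or a poor quality fit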
FGF22 TSA DP: binders of human FGF22 by thermal shift. shares compounds with FGF22 binding-1. Thermal shift assay, SYPRO orange, melting temperature shift. Tm shift (activity), % at 38 µM. 50 tested, under 10 active;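 active = compounds whose fitted dose curve of melting temperature shift rises past a set threshold within the tested doses; inconclusive = flat curve at moderate activity, or poor curve fit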
TSA no protein: counter-screen for FGF22 binders: compound-only thermal shift, no protein. shares compounds with FGF22 binding-1. compound-only SYPRO orange thermal shift counter-screen. AC50, µM (titrated, usually from 38 µM). actives 2% (n = 1,000);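 active = rising signal whose fitted curve reaches the 0.54 level within the top valid dose, showing a melting point, actives reach about 13 µM in these data; inactive = the rest, including activity in the opposite direction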; note: value is where the raw curve crosses a fixed level and not half-maximal
An asterisk follows results filed as active; i = inactive; ? = inconclusive; nt = not tested or not shown; [ ] = dose if it differs, or a comment. Shown are actives, neighbours in structure and some others; about 3.7% of the full set was active somewhere.

SMILES	E-sel inducer	FGF22 binding-1	DENV2 CPE rescue	CFTR F508del cor	ERAP1 inh	FGF22 binding-2	TSA no protein	others
COc1cc2oc(=O)cc(-c3ccc(-c4ccc(O)cc4)cc3)c2c(OC)c1OC	nt	0	1	2	nt	nt	nt
COc1cccc(S(=O)(=O)N2CCCCN3[C@H](CO)[C@H](c4ccc(-c5cccnc5)cc4)[C@H]3C2)c1	-1	1	-9	0	0	nt	nt
C[C@H]1CCCCO[C@@H](CN(C)C(=O)NC2CCCCC2)[C@@H](C)CN([C@@H](C)CO)C(=O)c2cc(NC(=O)Nc3ccccc3)ccc2O1	0	0	3	4	0	nt	nt
OC[C@@H]1[C@@H](c2ccc(-c3cccnc3)cc2)[C@@H]2CN(Cc3ccccn3)CCCCN12	0	1.5*	3	2	-1	0.022	i
COCC(=O)Nc1ccc2c(c1)OC[C@@H](C)N(Cc1ccccc1F)C[C@H](C)[C@@H](OC)CN(C)C2=O	0	0	-9	-1	3	nt	nt
CNC(=S)N(Cc1ccc(OC)cc1)C1CC(=O)N(c2ccc(C(=O)OC)cc2)C1=O (stereo unspecified)	3	2.2*	?	-1	2	-0.043	i
Cc1ccccc1S(=O)(=O)NCC[C@@H]1CC[C@@H](NC(=O)Nc2cccc(Cl)c2)[C@@H](CO)O1	1	1.3*	?	0	-3	-0.071[42 µM]	i
COC(=O)c1cc(C#N)c(=O)[nH]c1C	0	0	-2	0	0	nt	nt
COc1ccc(C)cc1NS(=O)(=O)c1ccc(NS(=O)(=O)c2ccc(NC(C)=O)cc2)cc1	nt	2.9*	5	-2	2	-0.008	i	FGF22 TSA DP=0
COc1cc(/C=N/NC(=O)c2ccncc2)ccc1OCC(=O)Nc1cccc([N+](=O)[O-])c1	1	1.9*	6	1	2	-0.027	i
O=C(CCN1CCCCC1)N[C@@H]1CC[C@H](CCNS(=O)(=O)c2ccc(F)cc2)O[C@H]1CO	1	1.7*	-1	3	2	-0.19	i
OC[C@H]1[C@@H](c2ccc(-c3cccnc3)cc2)[C@@H]2CN(Cc3ccccn3)CCCCN12	0	1.5*	5	0	-2	0.023	i
CNC[C@H]1OCCCC[C@H](C)Oc2ccc(N(C)C)cc2C(=O)N([C@H](C)CO)C[C@@H]1C	2	-2	-3	-1	-3	nt	nt
C[C@H](CO)N1C[C@H](C)[C@H](CN(C)C(=O)Nc2cccc3ccccc23)Oc2ncc(/C=C/c3ccccc3)cc2C1=O	0	0	-6	0	nt	nt	nt
COc1ccc2c3c(n(C)c2c1)[C@H](CO)N(Cc1ccccc1OC)CC31CCN(C(=O)C2CC2)CC1	11	0	4	-1	-2	nt	nt
COc1ccc(S(=O)(=O)Nc2cc3c4c(c2)CCN4C(=O)CC3)cc1OC	7	12*	1	0	2	-0.008	i
C[C@@H]1CCCCO[C@@H](CN(C)Cc2ccc(C(=O)O)cc2)[C@H](C)CN([C@@H](C)CO)C(=O)c2cc(NC(=O)Nc3ccc(F)cc3)ccc2O1	0	nt	-3	4	-2	nt	nt
CCCNC(=O)N1C[C@H](O)COC[C@@H]2O[C@H](CC(=O)N[C@H]3CCN(Cc4ccccc4)C3)CC[C@H]21	0	-1	15	1	2	nt	nt
COc1ccccc1S(=O)(=O)N[C@H]1CC[C@H](CCn2cc(C3CC3)nn2)O[C@H]1CO	0	0	-3	0	-1	nt	nt
COc1ccc2c3c(n(C)c2c1)[C@H](CO)NCC31CN(Cc2ccc(-c3ccccn3)cc2)C1	0	nt	-4	-1	nt	nt	nt
O=C(Nc1ccc2c(c1)OCO2)c1ccc(NC2CC2)c([N+](=O)[O-])c1	nt	1.6*	-4	nt	2	0.6	i
COc1cc([N+](=O)[O-])ccc1NC(=O)Nc1ccc2c(c1)OCCO2	nt	1.7*	-5	-1	-1	0.073	i
C[C@@H]1CN([C@@H](C)CO)C(=O)CCCn2nncc2CO[C@H]1CN(C)Cc1ccccc1C(=O)O	0	1.3*	-14	-1	-6	-0.096[42 µM]	i
O=C(N[C@@H]1C=C[C@H](CC(=O)N2CCCCC2)O[C@@H]1CO)c1cccc(F)c1	1	1.3*	3	0	1	-0.043	i
COc1cccc(S(=O)(=O)N2CCC3(CC2)CN(C(=O)Nc2ccc(F)cc2)[C@@H](CO)c2[nH]c4cc(OC)ccc4c23)c1	0	0	-6	1	5	nt	nt
SMILES	E-sel inducer	FGF22 binding-1	DENV2 CPE rescue	CFTR F508del cor	ERAP1 inh	FGF22 binding-2	TSA no protein	others
CCOCCCNC(=O)/C(C#N)=C/c1cc(OC)c(O)c([N+](=O)[O-])c1	2	1	-7	3	14	nt	nt
C[C@@H]1CCCCO[C@@H](CN(C)Cc2ccc(C(F)(F)F)cc2)[C@H](C)CN([C@H](C)CO)C(=O)c2cc(N(C)C)ccc2O1	0	0	-18	-2	-1	nt	nt
O=S(=O)(N[C@@H]1CC[C@@H](CCn2cc(-c3ccccc3F)nn2)O[C@H]1CO)c1ccc(F)cc1	0	-1	39	5	1	nt	nt
C[C@@H]1CN([C@H](C)CO)C(=O)c2cc(C#Cc3ccc(F)cc3)cnc2O[C@@H]1CN(C)S(C)(=O)=O	0	0	16	1	5	nt	nt
Cc1noc(C)c1NC(=O)Nc1ccc2c(c1)CC(=O)N([C@@H](C)CO)C[C@H](C)[C@@H](CN(C)Cc1ccc3c(c1)OCO3)O2	0	1.5*	-3	-1	-1	0.13	i
O=C(Cn1[nH]c(=O)c2ccccc2c1=O)Nc1cccnc1	0	2.2*	17	1	4	0.082	i
CC(C)(C)S(=O)(=O)/C(C#N)=N/Nc1ccc(Cl)cc1	nt	1.7*	-7	3	6	0.023	i
CCC(=O)Nc1nc(C)c(-c2csc(Nc3ccccn3)n2)s1	13	1.6*	-6	5	0	nt	i
Cc1cc(C)cc(NC(=O)CN2CCC(NC(=O)c3cccc(F)c3)CC2)c1	nt	0	0	-7	2	nt	nt
CC(=O)N(C)C[C@@H]1Oc2ncc(-c3ccc(F)cc3)cc2C(=O)N([C@@H](C)CO)C[C@H]1C	0	0	5	3	-1	nt	nt
COc1ccccc1NC(=O)N[C@@H]1CC[C@@H](CCn2cc(-c3ccccc3OC)nn2)O[C@@H]1CO	0	1.7*	2	1	1	0.038	i
CCCC(=O)Nc1ccc2c(c1)C(=O)N(C)[C@H]1CC[C@@H](CC(=O)O)O[C@H]1CO2	0	-1	0	1	0	nt	nt
